Experimental data published in ChEMBL document CHEMBL1926500, “Design, synthesis, biological evaluation and molecular modeling of 1,3,4-oxadiazoline analogs of combretastatin-A4 as novel antitubulin agents” (Bioorg Med Chem, 2012).

How the values were obtained:
B16-F10 [1] = test: Antiproliferative activity against mouse B16F10 cells after 48 hrs by MTT assay; type: functional, cell-based; conditions: B16-F10, 48 h
In short: (§1)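 Cells grown to log phase in RPMI 1640 with 10% FBS, seeded at 2×10^4 cells/mL, then left 24 h at 37 °C, 5% CO2 before dosing at pre-set concentrations. […] After 48 h exposure, MTT (2.5 mg/mL in PBS) was added for 4 h, then SDS/isobutyl alcohol/HCl extraction overnight at 37 °C, and OD read at 570 nm. Triplicate wells per concentration; each assay run at least three times; IC50 derived.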

HepG2 = test: Antiproliferative activity against human HepG2 cells after 48 hrs by MTT assay; type: functional, cell-based; conditions: HepG2, 48 h; in short: as §1
MCF7 = test: Antiproliferative activity against human MCF7 cells after 48 hrs by MTT assay; type: functional, cell-based; conditions: MCF7, 48 h; in short: as §1
[2] = Inhibition of bovine brain tubulin polymerization after 20 mins by turbidimetry; design: species or system Bos taurus
In short: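 Bovine brain tubulin, purified in-house, used at 10 μM in glutamate buffer and preincubated with varying compound concentrations at 30 °C, then cooled to 0 °C. GTP added, mixtures warmed to 30 °C in a recording spectrophotometer, and assembly followed turbidimetrically. IC50 is the concentration inhibiting extent of assembly by 50% after 20 min.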

B16-F10 [3] = test: Cell cycle arrest in mouse B16F10 cells assessed as accumulation at G2/M phase at 2 ug/ml after 24 hrs by flow cytometry analysis (reference value: 17.67 %); type: functional
B16-F10 [4] = test: Cell cycle arrest in mouse B16F10 cells assessed as accumulation at S phase at 2 ug/ml after 24 hrs by flow cytometry analysis (reference value: 9.97 %); type: functional
B16-F10 [5] = test: Cell cycle arrest in mouse B16F10 cells assessed as accumulation at Go/G1 phase at 2 ug/ml after 24 hrs by flow cytometry analysis (reference value: 70.4 %); type: functional
B16-F10 [6] = test: Cell cycle arrest in mouse B16F10 cells assessed as accumulation at G2/M phase at 1 ug/ml after 24 hrs by flow cytometry analysis (reference value: 17.67 %); type: functional
B16-F10 [7] = test: Cell cycle arrest in mouse B16F10 cells assessed as accumulation at S phase at 1 ug/ml after 24 hrs by flow cytometry analysis (reference value: 9.97 %); type: functional

SMILES	IC50 (B16-F10 [1])	IC50 (HepG2)	IC50 (MCF7)	IC50 [2]	pIC50 [2]	Activity (B16-F10 [3])	Activity (B16-F10 [4])	Activity (B16-F10 [5])	Activity (B16-F10 [6])	Activity (B16-F10 [7])
CC(=O)N1N=C(c2ccc3ccccc3c2)OC1c1ccccc1 (centres undefined)	2.57 µM	2.11 µM	2.43 µM	21.2 µM	4.17					
COc1ccc(C2OC(c3ccc4ccccc4c3)=NN2C(C)=O)cc1 (centres undefined)	6.86 µM	3.6 µM	7.35 µM	105 µM	3.51					
CC(=O)N1N=C(c2ccc3ccccc3c2)OC1c1ccc(Br)cc1 (centres undefined)	4.68 µM	2.08 µM	5.07 µM	33.8 µM	4.06					
CC(=O)N1N=C(c2ccc3ccccc3c2)OC1c1ccccc1Cl (centres undefined)	4.93 µM	4.32 µM	2.36 µM	51.4 µM	3.83					
CC(=O)N1N=C(c2ccc3ccccc3c2)OC1c1ccc(Cl)cc1 (centres undefined)	2.48 µM	1.88 µM	2.63 µM	12.7 µM	4.44					
CC(=O)N1N=C(c2ccc3ccccc3c2)OC1c1ccc2ccccc2c1 (centres undefined)	1.56 µM	0.85 µM	1.01 µM	4.3 µM	4.93	77.18%	2.04%	1.72%		
CC(=O)N1N=C(c2ccc3ccccc3c2)OC1c1cccnc1 (centres undefined)	3.06 µM	2.86 µM	2.61 µM	20.1 µM	4.19					
COc1cc2c(c(OC)c1OC)-c1ccc(OC)c(=O)cc1[C@@H](NC(C)=O)CC2 [COLCHICINE]									75.24%	2.43%
COc1ccc(/C=C\c2cc(OC)c(OC)c(OC)c2)cc1O [COMBRETASTATIN A4]	0.75 µM	0.54 µM	0.48 µM	2.9 µM						

The remaining compounds from weak to strong by IC50 [2], led by results:

IC50 (B16-F10 [1])	IC50 (HepG2)	IC50 (MCF7)	IC50 [2]	pIC50 [2]	SMILES	Activity (B16-F10 [3])	Activity (B16-F10 [4])	Activity (B16-F10 [5])	Activity (B16-F10 [6])	Activity (B16-F10 [7])
9.01 µM	12.3 µM	18.2 µM	140 µM	3.4	CC(=O)N1N=C(c2ccc3ccccc3c2)OC1c1ccccc1[N+](=O)[O-] (centres undefined)					
9.32 µM	8.1 µM	7.59 µM	103 µM	3.54	CC(=O)N1N=C(c2ccc3ccccc3c2)OC1c1ccc([N+](=O)[O-])cc1 (centres undefined)					
8.08 µM	3.38 µM	5.49 µM	58.2 µM	3.86	CC(=O)N1N=C(c2ccc3ccccc3c2)OC1c1ccc(OCc2ccccc2)cc1 (centres undefined)					
7.18 µM	5.26 µM	6.02 µM	53.8 µM	3.77	CC(=O)N1N=C(c2ccc3ccccc3c2)OC1c1ccccn1 (centres undefined)					
8.56 µM	6.82 µM	7.98 µM	51.9 µM	3.79	CC(=O)N1N=C(c2ccc3ccccc3c2)OC1c1ccsc1 (centres undefined)					
6.98 µM	3.98 µM	5.49 µM	51.5 µM	3.88	CC(=O)N1N=C(c2ccc3ccccc3c2)OC1c1ccccc1Br (centres undefined)					
6.05 µM	3.36 µM	3.44 µM	48.1 µM	3.84	CC(=O)N1N=C(c2ccc3ccccc3c2)OC1c1ccccc1F (centres undefined)					
3.85 µM	2.26 µM	2.9 µM	30.5 µM	4.03	CC(=O)N1N=C(c2ccc3ccccc3c2)OC1c1ccc(C)cc1 (centres undefined)					
4.65 µM	1.82 µM	3.02 µM	28.1 µM	4.07	CC(=O)N1N=C(c2ccc3ccccc3c2)OC1c1ccc(F)cc1 (centres undefined)					
2.58 µM	1.84 µM	2.12 µM	27.1 µM	4.08	CC(=O)N1N=C(c2ccc3ccccc3c2)OC1c1ccccc1O (centres undefined)					
2.97 µM	2.17 µM	2.56 µM	22.8 µM	4.14	CC(=O)N1N=C(c2ccc3ccccc3c2)OC1c1ccncc1 (centres undefined)					
2.36 µM	1.68 µM	2.34 µM	19.4 µM	4.3	CC(=O)N1N=C(c2ccc3ccccc3c2)OC1c1cccc(Br)c1 (centres undefined)					
1.61 µM	1.86 µM	1.98 µM	9.2 µM	4.55	CC(=O)N1N=C(c2ccc3ccccc3c2)OC1c1cccc(F)c1 (centres undefined)					
